# Measured values: ChEMBL document CHEMBL4373711, “Development of 3,5-Dinitrophenyl-Containing 1,2,4-Triazoles and Their Trifluoromethyl Analogues as Highly Efficient Antitubercular Agents Inhibiting Decaprenylphosphoryl-β-d-ribofuranose 2'-Oxidase” (J Med Chem, 2019)
# What was measured:
# [1] = test system: Mycobacterium tuberculosis; test: microbe, parasite or virus in culture; conditions: 234/2005, 336 h
# [2] = test system: Mycobacterium tuberculosis; test: Antimycobacterial activity against multi-drug resistant Mycobacterium tuberculosis 9449/2007 after 21 days; format: functional; conditions: 9449/2007, 504 h
# In short: (§1)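 M. tuberculosis strains (H37Rv and clinical MDR/XDR isolates) tested by microdilution in Šula's semisynthetic medium. Compounds were dissolved in DMSO and tested at 32 to 0.03 µM in twofold steps. Inoculum was a 1.0 McFarland suspension diluted 10-3. Plates were incubated at 37 °C and read at 14 and 21 days.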
# [3] = Selectivity index, ratio of IC50 for human A431 cells to MIC>99 for antimycobacterial activity against multi-drug resistant Mycobacterium tuberculosis 234/2005 after 21 days; format: toxicity; conditions: read-out: Selectivity Index
# [4] = Selectivity index, ratio of IC50 for human HepG2 cells to MIC>99 for antimycobacterial activity against multi-drug resistant Mycobacterium tuberculosis 7357/1998 after 21 days; format: toxicity; conditions: read-out: Selectivity Index
# In short: (§2)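 SI from HepG2 IC50 and M. tuberculosis MIC. HepG2 cells: DMEM + 10% FBS + 1 mM pyruvate, 10,000/well, 48 h treatment, 0.1% DMSO and 10% SDS controls, MTS absorbance at 490 nm.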
# [5] = Selectivity index, ratio of IC50 for human A431 cells to MIC>99 for antimycobacterial activity against multi-drug resistant Mycobacterium tuberculosis 8666/2010 after 21 days; format: toxicity; conditions: read-out: Selectivity Index
# [6] = Selectivity index, ratio of IC50 for human HepG2 cells to MIC>99 for antimycobacterial activity against multi-drug resistant Mycobacterium tuberculosis 234/2005 after 14 days; format: toxicity; conditions: read-out: Selectivity Index
# In short: as §2
# [7] = test system: Mycobacterium tuberculosis; test: Antimycobacterial activity against multi-drug resistant Mycobacterium tuberculosis 7357/1998 after 21 days; format: functional; conditions: 7357/1998, 504 h
# In short: as §1
# [8] = test system: Mycobacterium tuberculosis; test: Antimycobacterial activity against multi-drug resistant Mycobacterium tuberculosis Praha 4 after 21 days; format: functional; conditions: Praha 4, 504 h
# In short: as §1
# [9] = Selectivity index, ratio of IC50 for human HepG2 cells to MIC>99 for antimycobacterial activity against multi-drug resistant Mycobacterium tuberculosis 7357/1998 after 14 days; format: toxicity; conditions: read-out: Selectivity Index
# In short: as §2
# [10] = Selectivity index, ratio of IC50 for human A431 cells to MIC>99 for antimycobacterial activity against multi-drug resistant Mycobacterium tuberculosis Praha 4 after 14 days; format: toxicity; conditions: read-out: Selectivity Index
# [11] = Selectivity index, ratio of IC50 for human HepG2 cells to MIC>99 for antimycobacterial activity against multi-drug resistant Mycobacterium tuberculosis Praha 1 after 21 days; format: toxicity; conditions: read-out: Selectivity Index
# In short: as §2
# [12] = Selectivity index, ratio of IC50 for human HepG2 cells to MIC>99 for antimycobacterial activity against multi-drug resistant Mycobacterium tuberculosis Praha 4 after 21 days; format: toxicity; conditions: read-out: Selectivity Index
# In short: as §2
# [13] = Selectivity index, ratio of IC50 for human HepG2 cells to MIC>99 for antimycobacterial activity against multi-drug resistant Mycobacterium tuberculosis 234/2005 after 21 days; format: toxicity; conditions: read-out: Selectivity Index
# In short: as §2
# [14] = Selectivity index, ratio of IC50 for human HepG2 cells to MIC>99 for antimycobacterial activity against multi-drug resistant Mycobacterium tuberculosis 9449/2007 after 21 days; format: toxicity; conditions: read-out: Selectivity Index
# In short: as §2
# [15] = Selectivity index, ratio of IC50 for human A431 cells to MIC>99 for antimycobacterial activity against multi-drug resistant Mycobacterium tuberculosis 7357/1998 after 21 days; format: toxicity; conditions: read-out: Selectivity Index
# [16] = test system: Mycobacterium tuberculosis; test: Antimycobacterial activity against multi-drug resistant Mycobacterium tuberculosis Praha 1 after 14 days; format: functional; conditions: Praha 1, 336 h
# In short: as §1
# [17] = Selectivity index, ratio of IC50 for human HepG2 cells to MIC>99 for antimycobacterial activity against multi-drug resistant Mycobacterium tuberculosis 8666/2010 after 14 days; format: toxicity; conditions: read-out: Selectivity Index
# In short: as §2
# [18] = Selectivity index, ratio of IC50 for human A431 cells to MIC>99 for antimycobacterial activity against multi-drug resistant Mycobacterium tuberculosis 9449/2007 after 21 days; format: toxicity; conditions: read-out: Selectivity Index
# [19] = test system: Mycobacterium tuberculosis; test: Antimycobacterial activity against multi-drug resistant Mycobacterium tuberculosis 7357/1998 after 14 days; format: functional; conditions: 7357/1998, 336 h
# In short: as §1
# [20] = Selectivity index, ratio of IC50 for human A431 cells to MIC>99 for antimycobacterial activity against multi-drug resistant Mycobacterium tuberculosis Praha 1 after 14 days; format: toxicity; conditions: read-out: Selectivity Index
# [21] = Selectivity index, ratio of IC50 for human A431 cells to MIC>99 for antimycobacterial activity against multi-drug resistant Mycobacterium tuberculosis Praha 1 after 21 days; format: toxicity; conditions: read-out: Selectivity Index
# [22] = test system: Mycobacterium tuberculosis; test: Antimycobacterial activity against multi-drug resistant Mycobacterium tuberculosis Praha 4 after 14 days; conditions: Praha 4, 336 h
# [23] = test system: Mycobacterium tuberculosis; test: Antimycobacterial activity against multi-drug resistant Mycobacterium tuberculosis 9449/2007 after 14 days; format: functional; conditions: 9449/2007, 336 h
# In short: as §1
# [24] = Selectivity index, ratio of IC50 for human A431 cells to MIC>99 for antimycobacterial activity against multi-drug resistant Mycobacterium tuberculosis Praha 4 after 21 days; format: toxicity; conditions: read-out: Selectivity Index
# In short: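 SI from A431 IC50 and M. tuberculosis MIC. A431 cells: DMEM + 10% FBS, seeded 10,000/well, treated after 24 h for 48 h, 0.1% DMSO (100%) and 10% SDS (0%) controls, MTS absorbance at 490 nm.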
# [25] = test system: Mycobacterium tuberculosis; test: Antimycobacterial activity against multi-drug resistant Mycobacterium tuberculosis Praha 1 after 21 days; format: functional; conditions: Praha 1, 504 h
# In short: as §1
# [26] = Selectivity index, ratio of IC50 for human HepG2 cells to MIC>99 for antimycobacterial activity against multi-drug resistant Mycobacterium tuberculosis Praha 4 after 14 days; format: toxicity; conditions: read-out: Selectivity Index
# In short: as §2
# [27] = Selectivity index, ratio of IC50 for human A431 cells to MIC>99 for antimycobacterial activity against multi-drug resistant Mycobacterium tuberculosis 9449/2007 after 14 days; format: toxicity; conditions: read-out: Selectivity Index
# [28] = Selectivity index, ratio of IC50 for human A431 cells to MIC>99 for antimycobacterial activity against multi-drug resistant Mycobacterium tuberculosis 234/2005 after 14 days; format: toxicity; conditions: read-out: Selectivity Index
# [29] = Selectivity index, ratio of IC50 for human A431 cells to MIC>99 for antimycobacterial activity against multi-drug resistant Mycobacterium tuberculosis 8666/2010 after 14 days; format: toxicity; conditions: read-out: Selectivity Index
# [30] = Selectivity index, ratio of IC50 for human HepG2 cells to MIC>99 for antimycobacterial activity against multi-drug resistant Mycobacterium tuberculosis 8666/2010 after 21 days; format: toxicity; conditions: read-out: Selectivity Index
# In short: as §2
# [31] = test system: Mycobacterium tuberculosis; test: Antimycobacterial activity against multi-drug resistant Mycobacterium tuberculosis 8666/2010 after 21 days; format: functional; conditions: 8666/2010, 504 h
# In short: as §1
# [32] = Selectivity index, ratio of IC50 for human HepG2 cells to MIC>99 for antimycobacterial activity against multi-drug resistant Mycobacterium tuberculosis Praha 1 after 14 days; format: toxicity; conditions: read-out: Selectivity Index
# In short: as §2
# [33] = Selectivity index, ratio of IC50 for human HepG2 cells to MIC>99 for antimycobacterial activity against multi-drug resistant Mycobacterium tuberculosis 9449/2007 after 14 days; format: toxicity; conditions: read-out: Selectivity Index
# In short: as §2
# [34] = Selectivity index, ratio of IC50 for human A431 cells to MIC>99 for antimycobacterial activity against multi-drug resistant Mycobacterium tuberculosis 7357/1998 after 14 days; format: toxicity; conditions: read-out: Selectivity Index
# [35] = test system: Mycobacterium tuberculosis; test: Antimycobacterial activity against multi-drug resistant Mycobacterium tuberculosis 8666/2010 after 14 days; format: functional; conditions: 8666/2010, 336 h
# In short: as §1
# [36] = test system: Mycobacterium tuberculosis; test: Antimycobacterial activity against multi-drug resistant Mycobacterium tuberculosis 234/2005 after 21 days; format: functional; conditions: 234/2005, 504 h
# In short: as §1
smiles,measurement,setting,value
O=[N+]([O-])c1cc(-c2nnc(SCc3ccccc3)n2Cc2ccccc2)cc(C(F)(F)F)c1,MIC99,[1],0.06 µM
same,MIC99,[2],0.06 µM
same,selectivity ratio at 504 h,[3],> 100
same,selectivity ratio at 504 h,[4],> 100
same,selectivity ratio at 504 h,[5],> 100
same,selectivity ratio at 336 h,[6],> 100
same,MIC99,[7],0.06 µM
same,MIC99,[8],0.06 µM
same,selectivity ratio at 336 h,[9],> 100
same,selectivity ratio at 336 h,[10],> 100
same,selectivity ratio at 504 h,[11],> 100
same,selectivity ratio at 504 h,[12],> 100
same,selectivity ratio at 504 h,[13],> 100
same,selectivity ratio at 504 h,[14],> 100
same,selectivity ratio at 504 h,[15],> 100
same,MIC99,[16],0.06 µM
same,selectivity ratio at 336 h,[17],> 100
same,selectivity ratio at 504 h,[18],> 100
same,MIC99,[19],0.06 µM
same,selectivity ratio at 336 h,[20],> 100
same,selectivity ratio at 504 h,[21],> 100
same,MIC99,[22],0.06 µM
same,MIC99,[23],0.125 µM
same,selectivity ratio at 504 h,[24],> 100
same,MIC99,[25],0.06 µM
same,selectivity ratio at 336 h,[26],> 100
same,selectivity ratio at 336 h,[27],> 100
same,selectivity ratio at 336 h,[28],> 100
same,selectivity ratio at 336 h,[29],> 100
same,selectivity ratio at 504 h,[30],> 100
same,MIC99,[31],0.125 µM
same,selectivity ratio at 336 h,[32],> 100
same,selectivity ratio at 336 h,[33],> 100
same,selectivity ratio at 336 h,[34],> 100
same,MIC99,[35],0.06 µM
same,MIC99,[36],0.06 µM
